Activity calls are given as the source filed them. The calls are words filed in the database; no cut-off is given here.
Key:
[1] = Cmax in mouse; assay type: ADME, organism-based; details: in vivo
[2] = target: T1, C-type lectin domain family 4 member C (Homo sapiens) (UniProt Q8WTT0); test: Displacement of biotinylated-TM PAA from human DLEC at 1 mM after 3 hrs by colorimetry
T1 sequence (whole entry): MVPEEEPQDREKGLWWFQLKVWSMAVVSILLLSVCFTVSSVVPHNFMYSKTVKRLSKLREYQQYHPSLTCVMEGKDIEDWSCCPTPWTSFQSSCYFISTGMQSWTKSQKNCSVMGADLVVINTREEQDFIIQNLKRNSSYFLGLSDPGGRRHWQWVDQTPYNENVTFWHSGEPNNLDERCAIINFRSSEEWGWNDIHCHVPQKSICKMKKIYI
In short: (§1)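 Proteins were coated overnight at 4 °C in 20 mM HEPES pH 7.4, 150 mM NaCl and 10 mM CaCl2, then blocked with 3% BSA for 2 h at 4 °C. FimH was a CRD-thrombin-6His construct expressed in E. coli HM125; DC-SIGN and DC-SIGNR were CRD-Fc chimeras made in stably transfected CHO-K1. Compound at 1 mM final was co-added with streptavidin-HRP-coupled TM-PAA, incubated 3 h at 25 °C and 350 rpm, then read by ABTS OD 415 nm. No-antagonist signal was set to 100% and no-polymer background to 0%.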

[3] = Displacement of biotinylated-TM PAA from Escherichia coli FimH expressed in Escherichia coli HM125 after 3 hrs by colorimetry
Escherichia coli [4] = test: Displacement of biotinylated-TM PAA from Escherichia coli FimH expressed in Escherichia coli HM125 at 1 mM after 3 hrs by colorimetry; in short: as §1
[5] = target: T2, C-type lectin domain family 4 member K (Homo sapiens, UniProt Q9UJ71); test: Displacement of biotinylated-TM PAA from human langerin at 1 mM after 3 hrs by colorimetry; in short: as §1
T2 sequence (Q9UJ71 whole entry, the tested form may be a part): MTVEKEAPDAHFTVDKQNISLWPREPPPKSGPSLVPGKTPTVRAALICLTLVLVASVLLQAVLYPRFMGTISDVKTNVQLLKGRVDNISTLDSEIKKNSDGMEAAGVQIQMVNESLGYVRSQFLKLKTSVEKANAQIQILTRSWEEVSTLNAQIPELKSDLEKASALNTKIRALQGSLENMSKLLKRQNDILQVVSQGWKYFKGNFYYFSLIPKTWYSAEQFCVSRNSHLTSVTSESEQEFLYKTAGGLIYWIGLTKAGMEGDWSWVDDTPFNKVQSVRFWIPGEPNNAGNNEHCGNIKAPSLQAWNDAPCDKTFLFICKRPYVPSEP

[6] = target: T3, Macrophage mannose receptor 1 (Homo sapiens) (UniProt P22897); test: Displacement of biotinylated-TM PAA from human MMR at 1 mM after 3 hrs by colorimetry; in short: as §1
T3 sequence (whole entry): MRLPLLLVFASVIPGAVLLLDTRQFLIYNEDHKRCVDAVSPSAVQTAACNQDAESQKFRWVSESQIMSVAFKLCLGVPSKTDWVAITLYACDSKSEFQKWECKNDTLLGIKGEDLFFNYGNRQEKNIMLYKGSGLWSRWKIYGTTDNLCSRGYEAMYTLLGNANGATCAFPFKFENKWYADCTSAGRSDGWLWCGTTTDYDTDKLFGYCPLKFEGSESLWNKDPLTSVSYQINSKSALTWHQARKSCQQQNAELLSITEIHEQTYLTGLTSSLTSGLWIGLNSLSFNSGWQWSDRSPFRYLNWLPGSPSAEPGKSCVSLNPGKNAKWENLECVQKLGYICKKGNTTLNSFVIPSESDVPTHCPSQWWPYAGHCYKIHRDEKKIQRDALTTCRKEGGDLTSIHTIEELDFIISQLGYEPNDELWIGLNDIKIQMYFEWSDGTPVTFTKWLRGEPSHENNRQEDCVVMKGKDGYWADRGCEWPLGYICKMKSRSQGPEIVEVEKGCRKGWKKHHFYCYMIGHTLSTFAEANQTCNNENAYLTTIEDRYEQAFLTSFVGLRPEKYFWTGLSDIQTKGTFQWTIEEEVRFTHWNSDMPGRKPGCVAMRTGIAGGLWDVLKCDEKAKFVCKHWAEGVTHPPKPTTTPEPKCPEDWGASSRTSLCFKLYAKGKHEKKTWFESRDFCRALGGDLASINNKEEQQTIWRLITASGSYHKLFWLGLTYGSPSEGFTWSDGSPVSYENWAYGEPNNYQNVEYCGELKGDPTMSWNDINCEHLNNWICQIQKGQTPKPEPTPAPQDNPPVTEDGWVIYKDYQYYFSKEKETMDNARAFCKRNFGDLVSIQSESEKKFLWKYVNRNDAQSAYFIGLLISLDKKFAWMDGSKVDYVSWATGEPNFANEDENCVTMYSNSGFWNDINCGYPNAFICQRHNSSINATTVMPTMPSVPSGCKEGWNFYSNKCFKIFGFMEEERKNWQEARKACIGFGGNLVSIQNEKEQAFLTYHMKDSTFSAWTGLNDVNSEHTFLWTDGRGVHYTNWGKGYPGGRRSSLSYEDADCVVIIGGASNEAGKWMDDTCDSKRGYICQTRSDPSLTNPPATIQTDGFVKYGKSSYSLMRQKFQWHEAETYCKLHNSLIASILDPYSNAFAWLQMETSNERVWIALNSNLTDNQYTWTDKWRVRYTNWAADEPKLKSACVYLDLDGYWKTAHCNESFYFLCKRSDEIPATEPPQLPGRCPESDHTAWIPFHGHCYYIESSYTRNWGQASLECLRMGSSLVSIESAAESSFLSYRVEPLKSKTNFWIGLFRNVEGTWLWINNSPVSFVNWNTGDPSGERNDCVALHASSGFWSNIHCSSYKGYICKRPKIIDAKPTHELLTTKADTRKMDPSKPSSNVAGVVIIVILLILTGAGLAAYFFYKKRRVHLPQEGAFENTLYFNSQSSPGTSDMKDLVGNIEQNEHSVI

[7] = target: T4, C-type lectin domain family 6 member A (Homo sapiens) (UniProt Q6EIG7); test: Displacement of biotinylated-TM PAA from human Dectin-2 at 1 mM after 3 hrs by colorimetry; in short: as §1
T4 sequence (whole entry): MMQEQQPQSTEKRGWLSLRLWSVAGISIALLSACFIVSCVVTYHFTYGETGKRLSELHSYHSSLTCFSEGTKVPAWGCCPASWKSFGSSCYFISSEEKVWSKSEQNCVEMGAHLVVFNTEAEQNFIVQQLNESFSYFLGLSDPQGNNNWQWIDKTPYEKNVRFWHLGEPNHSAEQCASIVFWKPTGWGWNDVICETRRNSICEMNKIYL

[8] = target: T5, C-type lectin domain family 4 member C (Homo sapiens, UniProt Q8WTT0); test: Displacement of biotinylated-TM PAA from human DLEC after 3 hrs by colorimetry
T5 sequence (Q8WTT0 whole entry): T1 sequence (whole entry)

[9] = target: T6, CD209 antigen (Homo sapiens) (UniProt Q9NNX6); test: Displacement of biotinylated-TM PAA from human DC-SIGN at 1 mM after 3 hrs by colorimetry; in short: as §1
T6 sequence (whole entry): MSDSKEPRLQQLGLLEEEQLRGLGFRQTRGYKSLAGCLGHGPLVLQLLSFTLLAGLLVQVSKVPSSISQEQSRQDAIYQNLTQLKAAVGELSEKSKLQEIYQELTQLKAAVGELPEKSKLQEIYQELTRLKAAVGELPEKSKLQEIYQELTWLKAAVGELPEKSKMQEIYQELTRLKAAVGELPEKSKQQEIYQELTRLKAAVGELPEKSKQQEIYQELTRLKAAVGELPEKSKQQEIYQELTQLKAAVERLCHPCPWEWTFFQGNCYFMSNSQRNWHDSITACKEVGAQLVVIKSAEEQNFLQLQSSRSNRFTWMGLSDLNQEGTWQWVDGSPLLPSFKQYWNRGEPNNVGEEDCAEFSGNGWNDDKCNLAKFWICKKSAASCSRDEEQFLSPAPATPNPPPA

[10] = target: T7, C-type lectin domain family 4 member M (Homo sapiens) (UniProt Q9H2X3); test: Displacement of biotinylated-TM PAA from human DC-SIGNR at 1 mM after 3 hrs by colorimetry; in short: as §1
T7 sequence (whole entry): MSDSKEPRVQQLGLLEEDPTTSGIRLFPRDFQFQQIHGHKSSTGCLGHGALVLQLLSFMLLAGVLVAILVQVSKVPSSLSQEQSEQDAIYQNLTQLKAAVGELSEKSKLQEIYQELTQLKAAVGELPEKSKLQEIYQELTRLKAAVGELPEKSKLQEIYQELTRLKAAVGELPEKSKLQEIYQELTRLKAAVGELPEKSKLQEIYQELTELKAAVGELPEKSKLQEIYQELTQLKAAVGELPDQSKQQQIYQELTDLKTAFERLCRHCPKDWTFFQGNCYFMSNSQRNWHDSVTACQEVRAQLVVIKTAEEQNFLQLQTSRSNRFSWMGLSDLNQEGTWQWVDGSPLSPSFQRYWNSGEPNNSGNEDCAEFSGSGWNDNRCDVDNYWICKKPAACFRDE

[11] = target: T8, Pulmonary surfactant-associated protein D (Homo sapiens) (UniProt P35247); test: Displacement of biotinylated-TM PAA from human SP-D at 1 mM after 3 hrs by colorimetry; in short: as §1
T8 sequence (whole entry): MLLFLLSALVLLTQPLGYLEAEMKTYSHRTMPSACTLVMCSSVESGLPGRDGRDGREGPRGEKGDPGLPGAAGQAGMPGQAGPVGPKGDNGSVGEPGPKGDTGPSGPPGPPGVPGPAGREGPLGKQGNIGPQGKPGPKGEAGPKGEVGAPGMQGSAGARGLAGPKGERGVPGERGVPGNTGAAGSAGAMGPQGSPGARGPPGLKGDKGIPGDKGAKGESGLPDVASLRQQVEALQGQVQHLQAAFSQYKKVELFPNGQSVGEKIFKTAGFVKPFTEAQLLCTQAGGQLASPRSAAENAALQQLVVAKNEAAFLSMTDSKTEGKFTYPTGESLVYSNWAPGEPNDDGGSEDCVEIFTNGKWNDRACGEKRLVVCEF

[12] = target: Mannose-binding protein C (Homo sapiens) (UniProt P11226); test: Displacement of biotinylated-TM PAA from human MBP at 1 mM after 3 hrs by colorimetry; in short: as §1
Sequence of Mannose-binding protein C (Homo sapiens) (P11226 whole entry): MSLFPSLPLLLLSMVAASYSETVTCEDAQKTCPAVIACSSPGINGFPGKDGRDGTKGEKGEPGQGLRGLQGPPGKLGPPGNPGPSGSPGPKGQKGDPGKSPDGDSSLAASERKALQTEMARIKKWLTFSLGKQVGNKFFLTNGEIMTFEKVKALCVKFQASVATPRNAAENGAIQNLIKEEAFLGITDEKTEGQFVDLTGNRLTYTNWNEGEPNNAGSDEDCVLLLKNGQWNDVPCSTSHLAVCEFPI

[13] = target: T9, Macrophage mannose receptor 1 (Homo sapiens, UniProt P22897); test: Displacement of biotinylated-TM PAA from human MMR after 3 hrs by colorimetry
T9 sequence (P22897 whole entry): T3 sequence (whole entry)

[14] = target: T2, C-type lectin domain family 4 member K; test: Displacement of biotinylated-TM PAA from human langerin after 3 hrs by colorimetry
[15] = target: T1, C-type lectin domain family 4 member C (Homo sapiens); test: Displacement of biotinylated-TM PAA from human DLEC at 50 mM after 3 hrs by colorimetry
In short: (§2)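 α-D-mannose served as the positive control at 50 mM final, mixed with streptavidin-HRP-TM-PAA and applied to lectin-coated wells. Wells were coated overnight at 4 °C in HEPES/NaCl/10 mM CaCl2 at pH 7.4 and blocked with BSA. Incubation was 3 h at 25 °C, followed by four washes and ABTS development for 4 min, stopped with oxalic acid, OD 415 nm. Binding is expressed as % of the antagonist-free signal after subtracting the polymer-free background.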

[16] = target: T2, C-type lectin domain family 4 member K; test: Displacement of biotinylated-TM PAA from human langerin at 50 mM after 3 hrs by colorimetry; in short: as §2
[17] = target: T6, CD209 antigen (Homo sapiens); test: Displacement of biotinylated-TM PAA from human DC-SIGN at 50 mM after 3 hrs by colorimetry; in short: as §2
[18] = target: Mannose-binding protein C (Homo sapiens) (UniProt P11226); test: Displacement of biotinylated-TM PAA from human MBP at 50 mM after 3 hrs by colorimetry; in short: as §2
Escherichia coli [19] = test: Displacement of biotinylated-TM PAA from Escherichia coli FimH expressed in Escherichia coli HM125 at 50 mM after 3 hrs by colorimetry; in short: as §2
[20] = target: T4, C-type lectin domain family 6 member A (Homo sapiens); test: Displacement of biotinylated-TM PAA from human Dectin-2 at 50 mM after 3 hrs by colorimetry; in short: as §2
[21] = target: T8, Pulmonary surfactant-associated protein D (Homo sapiens); test: Displacement of biotinylated-TM PAA from human SP-D at 50 mM after 3 hrs by colorimetry; in short: as §2
[22] = target: T7, C-type lectin domain family 4 member M (Homo sapiens); test: Displacement of biotinylated-TM PAA from human DC-SIGNR at 50 mM after 3 hrs by colorimetry; in short: as §2
[23] = target: T3, Macrophage mannose receptor 1 (Homo sapiens); test: Displacement of biotinylated-TM PAA from human MMR at 50 mM after 3 hrs by colorimetry; in short: as §2

SMILES	Cmax [1]	inhibition [2]	IC50 [3]	inhibition (Escherichia coli [4])	inhibition [5]	inhibition [6]	inhibition [7]	inhibition [9]	inhibition [10]	inhibition [11]	inhibition [12]	IC50 [13]	further results
O=C(O)c1ccc(-c2ccc(O[C@H]3O[C@H](CO)[C@@H](O)[C@H](O)[C@@H]3O)c(Cl)c2)cc1	97 µM	inactive	–	Active	63%	54%	inactive	inactive	inactive	inactive	inactive	1000 µM	IC50 [14]: 1000 µM
OC[C@H]1OC(O)[C@@H](O)[C@@H](O)[C@@H]1O (stereo not given in full)	–	–	–	–	–	–	–	–	–	–	–	–	inhibition [15]: > 90%; inhibition [16]: > 90%; inhibition [17]: > 90%; inhibition [18]: > 90%; inhibition (Escherichia coli [19]): > 90%; inhibition [20]: > 90%; inhibition [21]: > 90%; inhibition [22]: > 90%; inhibition [23]: > 90%
O=C(O)c1ccc2c(ccn2-c2ccc(O[C@H]3O[C@H](CO)[C@@H](O)[C@H](O)[C@@H]3O)c(Cl)c2)c1	–	inactive	0.02 µM	Active	inactive	58%	inactive	inactive	inactive	inactive	inactive	1000 µM	–
CN1CCN(c2c(Nc3ccc(O[C@H]4O[C@H](CO)[C@@H](O)[C@H](O)[C@@H]4O)c(Cl)c3)c(=O)c2=O)CC1	–	inactive	0.031 µM	Active	inactive	inactive	inactive	inactive	inactive	inactive	inactive	–	–

Further lines, with some results ahead:

Cmax [1]	inhibition [2]	IC50 [3]	inhibition (Escherichia coli [4])	inhibition [5]	inhibition [6]	inhibition [7]	inhibition [9]	inhibition [10]	inhibition [11]	inhibition [12]	IC50 [13]	SMILES	further results
80 µM	50%	0.017 µM	Active	inactive	inactive	inactive	inactive	inactive	inactive	inactive	–	O=C(O)c1ccc(-c2ccc(O[C@H]3O[C@H](CO)[C@@H](O)[C@H](O)[C@@H]3O)cc2)cc1	IC50 [8]: 1000 µM
144 µM	inactive	0.065 µM	Active	inactive	inactive	inactive	inactive	inactive	inactive	inactive	–	CCCCCCCO[C@H]1O[C@H](CO)[C@@H](O)[C@H](O)[C@@H]1O	–
